Data from ChEMBL document CHEMBL4052702 (Bioorg Med Chem Lett, 2017).
pIC50: −log10 of the molar value.

Experiments:
Homo sapiens [1] = organism: Homo sapiens; test: Inhibition of HDAC in human HeLa-S3 cells lysates assessed as remaining enzyme activity at 3.13 x 10^-8 M pre-incubated for 15 mins before HDAC-Glo I/II substrate addition and measured after 30 mins post substrate addition; format: cell-free
Homo sapiens [2] = organism: Homo sapiens; test: Inhibition of HDAC in human HeLa-S3 cells lysates assessed as remaining enzyme activity at 5 x 10^-7 M pre-incubated for 15 mins before HDAC-Glo I/II substrate addition and measured after 30 mins post substrate addition; format: cell-free
Homo sapiens [3] = organism: Homo sapiens; test: Inhibition of HDAC in human HeLa-S3 cells lysates assessed as remaining enzyme activity at 2.5 x 10^-7 M pre-incubated for 15 mins before HDAC-Glo I/II substrate addition and measured after 30 mins post substrate addition; format: cell-free
Homo sapiens [4] = organism: Homo sapiens; test: Inhibition of HDAC in human HeLa-S3 cells lysates assessed as remaining enzyme activity at 1.25 x 10^-7 M pre-incubated for 15 mins before HDAC-Glo I/II substrate addition and measured after 30 mins post substrate addition; format: cell-free
Homo sapiens [5] = organism: Homo sapiens; test: Inhibition of HDAC in human HeLa-S3 cells lysates assessed as remaining enzyme activity at 6.25 x 10^-8 M pre-incubated for 15 mins before HDAC-Glo I/II substrate addition and measured after 30 mins post substrate addition; format: cell-free
Histone deacetylase 1 [6] = target: T1, Histone deacetylase 1 (Homo sapiens, UniProt Q13547); test: Inhibition of HDAC1 (unknown origin) assessed as remaining enzyme activity at 0.025 uM by ELISA-based assay
T1 sequence (Q13547 whole entry, canonical isoform): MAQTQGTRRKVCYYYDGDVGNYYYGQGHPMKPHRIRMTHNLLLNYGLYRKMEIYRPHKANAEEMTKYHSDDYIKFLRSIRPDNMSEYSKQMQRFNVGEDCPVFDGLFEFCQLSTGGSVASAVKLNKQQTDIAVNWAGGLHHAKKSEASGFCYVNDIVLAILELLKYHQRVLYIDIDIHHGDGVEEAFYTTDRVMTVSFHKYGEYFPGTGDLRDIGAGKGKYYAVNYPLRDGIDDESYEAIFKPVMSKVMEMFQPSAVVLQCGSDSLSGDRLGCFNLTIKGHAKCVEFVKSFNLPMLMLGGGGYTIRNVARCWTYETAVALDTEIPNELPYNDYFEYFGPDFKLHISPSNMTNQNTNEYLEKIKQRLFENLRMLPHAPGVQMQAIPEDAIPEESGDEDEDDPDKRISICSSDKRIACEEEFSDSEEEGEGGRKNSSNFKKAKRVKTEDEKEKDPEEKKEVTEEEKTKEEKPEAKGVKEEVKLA
Summary of the method: (§1)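 Isoform screen by ELISA-based HDAC activity assay against HDAC1, HDAC2, HDAC3 and HDAC6. Each analog was tested at one final concentration: 0.025, 0.125, 0.25 or 1.25 µM. Read-out is percent deacetylase activity remaining, given as the mean with standard error of at least two independent trials.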

Histone deacetylase 2 [7] = target: T2, Histone deacetylase 2 (Homo sapiens, UniProt Q92769); test: Inhibition of HDAC2 (unknown origin) assessed as remaining enzyme activity at 0.025 uM by ELISA-based assay; summary of the method: as §1
T2 sequence (Q92769 whole entry): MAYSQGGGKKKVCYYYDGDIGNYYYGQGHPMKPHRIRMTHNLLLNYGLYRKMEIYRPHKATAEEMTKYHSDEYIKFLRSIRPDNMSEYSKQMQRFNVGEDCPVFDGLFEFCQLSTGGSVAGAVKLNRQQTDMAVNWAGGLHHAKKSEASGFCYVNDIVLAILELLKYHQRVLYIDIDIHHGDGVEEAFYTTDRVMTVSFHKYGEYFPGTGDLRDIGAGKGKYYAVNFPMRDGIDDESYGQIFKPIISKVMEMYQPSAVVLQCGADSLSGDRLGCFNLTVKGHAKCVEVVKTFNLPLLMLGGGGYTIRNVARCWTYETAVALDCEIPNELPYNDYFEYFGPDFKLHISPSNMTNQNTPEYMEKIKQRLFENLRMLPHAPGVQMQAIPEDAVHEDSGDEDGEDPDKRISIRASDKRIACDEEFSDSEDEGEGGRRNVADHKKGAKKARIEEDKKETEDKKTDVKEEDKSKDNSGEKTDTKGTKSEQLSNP

Histone deacetylase 3 [8] = target: T3, Histone deacetylase 3 (Homo sapiens, UniProt O15379); test: Inhibition of HDAC3 (unknown origin) assessed as remaining enzyme activity at 0.025 uM by ELISA-based assay; summary of the method: as §1
T3 sequence (O15379 whole entry): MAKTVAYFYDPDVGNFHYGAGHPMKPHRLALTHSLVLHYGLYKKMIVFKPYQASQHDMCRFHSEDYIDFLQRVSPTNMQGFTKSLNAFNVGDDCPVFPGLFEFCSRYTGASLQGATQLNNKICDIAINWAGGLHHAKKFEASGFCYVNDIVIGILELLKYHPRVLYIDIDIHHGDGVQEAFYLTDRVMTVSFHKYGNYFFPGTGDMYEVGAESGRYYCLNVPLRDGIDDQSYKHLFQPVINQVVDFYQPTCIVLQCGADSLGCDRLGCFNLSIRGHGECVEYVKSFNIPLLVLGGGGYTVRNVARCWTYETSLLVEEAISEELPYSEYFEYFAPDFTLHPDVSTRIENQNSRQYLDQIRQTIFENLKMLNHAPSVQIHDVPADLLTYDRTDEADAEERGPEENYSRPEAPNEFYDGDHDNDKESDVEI

[9] = target: T4, Protein deacetylase HDAC6 (Homo sapiens) (UniProt Q9UBN7); test: Inhibition of HDAC6 (unknown origin) assessed as remaining enzyme activity at 0.025 uM by ELISA-based assay; summary of the method: as §1
T4 sequence (whole entry): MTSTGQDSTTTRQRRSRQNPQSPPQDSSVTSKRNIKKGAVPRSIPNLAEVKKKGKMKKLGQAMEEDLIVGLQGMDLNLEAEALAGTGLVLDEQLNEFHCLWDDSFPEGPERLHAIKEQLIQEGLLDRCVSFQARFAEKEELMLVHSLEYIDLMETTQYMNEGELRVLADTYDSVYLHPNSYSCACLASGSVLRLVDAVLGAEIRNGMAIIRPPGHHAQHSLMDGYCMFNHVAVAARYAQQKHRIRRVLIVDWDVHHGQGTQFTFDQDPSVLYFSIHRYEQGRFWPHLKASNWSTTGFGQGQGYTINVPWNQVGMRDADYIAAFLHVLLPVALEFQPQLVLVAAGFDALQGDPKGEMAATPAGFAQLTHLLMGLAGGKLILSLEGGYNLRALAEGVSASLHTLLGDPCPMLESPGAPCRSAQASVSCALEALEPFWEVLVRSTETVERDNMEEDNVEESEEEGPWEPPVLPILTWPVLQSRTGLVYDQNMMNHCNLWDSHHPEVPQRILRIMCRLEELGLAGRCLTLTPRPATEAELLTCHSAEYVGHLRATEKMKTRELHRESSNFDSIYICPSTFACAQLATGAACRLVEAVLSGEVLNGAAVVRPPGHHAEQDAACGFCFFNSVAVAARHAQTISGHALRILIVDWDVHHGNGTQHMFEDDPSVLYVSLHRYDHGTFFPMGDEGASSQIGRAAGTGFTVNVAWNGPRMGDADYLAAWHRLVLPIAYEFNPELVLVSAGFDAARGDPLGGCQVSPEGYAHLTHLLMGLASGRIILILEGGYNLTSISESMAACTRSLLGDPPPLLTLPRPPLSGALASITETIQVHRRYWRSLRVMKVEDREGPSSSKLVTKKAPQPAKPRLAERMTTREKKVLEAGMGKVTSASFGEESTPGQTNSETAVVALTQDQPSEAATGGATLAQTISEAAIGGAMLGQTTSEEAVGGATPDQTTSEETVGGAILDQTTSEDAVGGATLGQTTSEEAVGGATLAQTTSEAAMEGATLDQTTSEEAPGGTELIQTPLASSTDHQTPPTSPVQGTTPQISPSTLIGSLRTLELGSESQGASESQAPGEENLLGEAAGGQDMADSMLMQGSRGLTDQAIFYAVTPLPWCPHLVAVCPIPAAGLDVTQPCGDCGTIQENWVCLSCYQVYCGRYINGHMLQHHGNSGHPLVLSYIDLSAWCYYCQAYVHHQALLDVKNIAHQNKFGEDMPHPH

[10] = Inhibition of HDAC in human HeLa-S3 cells lysates pre-incubated for 15 mins before HDAC-Glo I/II substrate addition and measured after 30 mins post substrate addition; format: cell-based
Homo sapiens [11] = organism: Homo sapiens; test: Inhibition of HDAC in human HeLa-S3 cells lysates assessed as remaining enzyme activity at 8 x 10^-6 M pre-incubated for 15 mins before HDAC-Glo I/II substrate addition and measured after 30 mins post substrate addition; format: cell-free
Homo sapiens [12] = organism: Homo sapiens; test: Inhibition of HDAC in human HeLa-S3 cells lysates assessed as remaining enzyme activity at 4 x 10^-6 M pre-incubated for 15 mins before HDAC-Glo I/II substrate addition and measured after 30 mins post substrate addition; format: cell-free
Homo sapiens [13] = organism: Homo sapiens; test: Inhibition of HDAC in human HeLa-S3 cells lysates assessed as remaining enzyme activity at 2 x 10^-6 M pre-incubated for 15 mins before HDAC-Glo I/II substrate addition and measured after 30 mins post substrate addition; format: cell-free
Homo sapiens [14] = organism: Homo sapiens; test: Inhibition of HDAC in human HeLa-S3 cells lysates assessed as remaining enzyme activity at 1 x 10^-6 M pre-incubated for 15 mins before HDAC-Glo I/II substrate addition and measured after 30 mins post substrate addition; format: cell-free
Histone deacetylase 1 [15] = target: T1, Histone deacetylase 1; test: Inhibition of HDAC1 (unknown origin) assessed as remaining enzyme activity at 0.125 uM by ELISA-based assay; summary of the method: as §1
Histone deacetylase 2 [16] = target: T2, Histone deacetylase 2; test: Inhibition of HDAC2 (unknown origin) assessed as remaining enzyme activity at 0.125 uM by ELISA-based assay; summary of the method: as §1
Histone deacetylase 3 [17] = target: T3, Histone deacetylase 3; test: Inhibition of HDAC3 (unknown origin) assessed as remaining enzyme activity at 0.125 uM by ELISA-based assay; summary of the method: as §1
[18] = target: T4, Protein deacetylase HDAC6 (Homo sapiens); test: Inhibition of HDAC6 (unknown origin) assessed as remaining enzyme activity at 0.125 uM by ELISA-based assay; summary of the method: as §1

Structure (SMILES)	Activity (Homo sapiens [1]) [%]	Activity (Homo sapiens [2]) [%]	Activity (Homo sapiens [3]) [%]	Activity (Homo sapiens [4]) [%]	Activity (Homo sapiens [5]) [%]	Activity (Histone deacetylase 1 [6]) [%]	Activity (Histone deacetylase 2 [7]) [%]	Activity (Histone deacetylase 3 [8]) [%]	Activity [9] [%]	pIC50 [10]	Activity (Homo sapiens [11]) [%]	Activity (Homo sapiens [12]) [%]	Activity (Homo sapiens [13]) [%]	Activity (Homo sapiens [14]) [%]	Activity (Histone deacetylase 1 [15]) [%]	Activity (Histone deacetylase 2 [16]) [%]	Activity (Histone deacetylase 3 [17]) [%]	Activity [18] [%]
CC(CCCC(=O)NO)CCC(=O)Nc1ccccc1 (centres undefined)	85	14	15	44	68	67	81	80	63	–	–	–	–	–	–	–	–	–
O=C(CCCC(CCC(=O)Nc1ccccc1)c1ccccc1)NO (centres undefined)	–	94	–	–	–	–	–	–	–	5.66	15	31	53	74	83	85	86	63
